Tests used:
[1] = Cytostatic activity against human Huh5-2 cells assessed as cell viability after 72 hrs by MTS assay; format: cell-based; conditions: huh-5-2, 72 h
Procedure, shortened: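 Huh 5-2 cells carry genotype 1b I389luc-ubineo/NS3-3'/5.1 replicon, maintained with 2% Geneticin. Seeded at 6 500 cells/well in Geneticin-free assay medium, overnight. Four-step 1:5 dilution screen or eight-step 1:2 series, 72 h at 37 °C. 5% MTS for 1.5 h, absorbance at 498 nm as % of untreated. CC50 from dose-response, mean of ≥3 independent experiments.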

Hepatitis C virus [2] = assay: Antiviral activity against Hepatitis C virus genotype 1b I389luc-ubi-neo/NS3-3'/5.1 replicon in Huh 5-2 cells assessed as inhibition of replicon replication after 72 hrs by replicon system assay; format: functional, organism-based, Hepacivirus hominis; conditions: Huh-5-2, 72 h
Procedure, shortened: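 Huh 5-2 replicon cells seeded at 6 500 cells/well one day before compound in DMEM with 10% FCS, 1% non-essential amino acids, 1% penicillin/streptomycin, no Geneticin. Four-step 1-to-5 or eight-step 1-to-2 dilutions, 72 h at 37 °C, 5% CO₂. Luciferase luminescence read after lysis, as % of untreated controls. EC50/EC90 from dose-response curves, means of at least three independent experiments.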

[3] = Inhibition of Hepatitis C virus genotype 1b HC-J4 recombinant N-terminal histidine tagged truncated NS5B polymerase lacking C-terminal 21 amino acids assessed as standard-primer dependent elongation reaction using poly rA/U12 as template after 1 hr by liquid scintillation counting analysis; set-up: species or system Hepatitis C virus isolate HC-J4
Procedure, shortened: (§1)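 Construct is His-tagged HC-J4 NS5B CΔ21, Ni-NTA purified. Poly rA/U12 primer-dependent elongation run 1 h at 30 °C, then stopped with chilled 5% TCA/0.5 mM pyrophosphate. Products collected on GF-B filters and counted by scintillation. Activity expressed relative to DMSO control. Screen at 25 μM. IC50 from 8–12 concentrations in duplicate, two independent experiments, by nonlinear regression.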

[4] = tested on: Hepatitis C virus isolate HC-J4; assay: Inhibition of Hepatitis C virus genotype 1b HC-J4 recombinant N-terminal histidine tagged truncated NS5B polymerase lacking C-terminal 21 amino acids assessed as standard-primer dependent elongation reaction using poly rA/U12 as template at 25 uM after 1 hr by liquid scintillation counting analysis; procedure, shortened: as §1
[5] = Selectivity index, ratio of CC50 for human Huh5-2 cells to EC50 for Hepatitis C virus genotype 1b I389luc-ubi-neo/NS3-3'/5.1 replicon in Huh 5-2 cells; format: toxicity, cell-based; conditions: read-out: Ratio CC50/EC50
Procedure, shortened: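 Huh 5-2 replicon cells seeded at 6,500/well, overnight at 37 °C; compound dilution series (four-step 1:5 screen, eight-step 1:2 dose-response), 72 h. Antiviral: luciferase luminescence versus untreated controls. Parallel anti-metabolic: 5% MTS 1.5 h, absorbance 498 nm. EC50, CC50 from dose-response curves, means of at least three independent experiments; SI = CC50/EC50.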

[6] = Cytotoxicity against human Huh-9-13 cells assessed as alteration in cell morphology by microscopic analysis; format: cell-based
[7] = Cytostatic activity against human Huh-9-13 cells assessed as cell viability after 72 hrs by MTS assay; format: cell-based
Procedure, shortened: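 Huh 9–13 subgenomic replicon cells seeded at 6 500 cells/well in DMEM with 10% FCS, 1% non-essential amino acids, 1% penicillin/streptomycin, then incubated overnight. Compound dilution series given, 72 h at 37 °C, 5% CO₂. Medium replaced with 5% MTS in phenol red-free medium for 1.5 h. Absorbance read at 498 nm as % of untreated. CC50 taken from dose-response, mean of ≥3 independent experiments.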

Hepatitis C virus [8] = assay: Antiviral activity against Hepatitis C virus genotype 1b I389luc-ubi-neo/NS3-3'/5.1 replicon in Huh 9-13 cells assessed as reduction in replicon RNA level after 72 hrs by RT-PCR analysis; format: functional, organism-based, Hepacivirus hominis
[9] = Selectivity index, ratio of CC50 for human Huh-9-13 cells to EC50 for Hepatitis C virus genotype 1b I389luc-ubi-neo/NS3-3'/5.1 replicon in Huh-9-13 cells; format: toxicity, cell-based; conditions: read-out: Ratio CC50/EC50
Procedure, shortened: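 Huh 9-13 replicon cells, setup and 72 h compound exposure as for Huh 5-2; CC50 by MTS in parallel. Antiviral readout: replicon RNA by one-step RT-qPCR of cell-to-cDNA lysates (300 nM each primer, 60 nM probe; 40 cycles), expressed as percentage of untreated controls to give EC50; SI = CC50/EC50.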

[10] = Binding affinity to Hepatitis C virus truncated NS5B polymerase lacking C-terminal 21 amino acids after 5 mins by fluorescence quenching assay; set-up: species or system Hepacivirus hominis
Procedure, shortened: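 NS5B CΔ21 at 1 μM final in 50 mM Tris-HCl pH 7.8, 50 mM NaCl, 10% glycerol, 10% DMSO, 0.5 mM MnCl2. Serially diluted compound or DMSO, 5 min at room temperature. Intrinsic fluorescence excitation 280 nm, emission 330 nm; buffer-plus-compound background subtracted. KD fitted to ΔF/ΔFmax = [compound]total/(KD + [compound]total).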

[11] = Binding affinity to Hepatitis C virus isolate Con1 C-terminal hexahistidine fusion-tagged NS5B polymerase ectodomain by surface plasmon resonance assay
Procedure, shortened: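 Con1 NS5B ectodomain (C-terminal His6) amine-coupled to CM5 chip at 4–5 kRU from 10 mM MES pH 6.0. Running buffer TBS-P (20 mM Tris pH 7.4, 130 mM NaCl, 0.05% Tween20, 5% DMSO). Compound injected 60 s at 30 μL/min, two-fold series 6–200 μM. Reference/blank subtraction, solvent correction; KD from global 1:1 Langmuir fit.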

| Structure (SMILES) | CC50 [1] | EC50 (Hepatitis C virus [2]) | EC90 (Hepatitis C virus [2]) | IC50 [3] | inhibition [4] | selectivity ratio [5] | Activity [6] | CC50 [7] | EC50 (Hepatitis C virus [8]) | selectivity ratio [9] | Kd [10] | Kd [11] |
| --- | --- | --- | --- | --- | --- | --- | --- | --- | --- | --- | --- | --- |
| Nc1cc2c(=O)c(C(=O)OCc3ccc(Cl)cc3)cn(Cc3ccc(Cl)cc3)c2cc1Cl | > 200 µM | > 200 µM | > 200 µM | – | – | – | – | – | – | – | – | – |
| Nc1cc2c(=O)c(C(=O)OCc3ccc(Cl)cc3)cn(Cc3ccc(Cl)cc3)c2cc1N1CCN(c2nc3ccccc3s2)CC1 | > 169 µM | 8.6 µM | – | 0.138 µM | > 50% | – | – | – | – | – | – | – |
| Nc1cc2c(=O)c(C(=O)OCc3ccc(Cl)cc3)cn(Cc3ccc(Cl)cc3)c2cc1N1CCN(c2cccc(C(F)(F)F)c2)CC1 | > 147 µM | 23.8 µM | 94.6 µM | 6.13 µM | > 50% | – | – | – | – | – | – | – |
| Nc1cc2c(=O)c(C(=O)OCc3ccc(Cl)cc3)cn(Cc3ccc(Cl)cc3)c2cc1N1CCNCC1 | 3.7 µM | 1.7 µM | – | 0.067 µM | > 50% | 2.3 | – | – | – | – | – | – |
| Nc1cc2c(=O)c(C(=O)O)cn(Cc3ccc(Cl)cc3)c2cc1N1CCN(c2ccccn2)CC1 | > 204 µM | 7.3 µM | – | 23.7 µM | – | – | – | – | – | – | – | – |
| Cc1ccccc1COC(=O)c1cn(Cc2ccc(C(F)(F)F)cc2F)c2cc(Cl)c(N)cc2c1=O | 10.5 µM | 1.5 µM | – | 1.41 µM | > 50% | 6.8 | – | – | – | – | – | – |
| Nc1cc2c(=O)c(C(=O)OCc3ccc(Cl)cc3)cn(Cc3ccc(Cl)cc3)c2cc1N1CCN(c2ccccn2)CC1 | > 244 µM | 2.2 µM | 13.5 µM | 0.069 µM | > 50% | > 111 | Toxic | > 163 µM | 3.03 µM | > 54 | – | – |
| Cc1ccc(COC(=O)c2cn(Cc3ccc(C(F)(F)F)cc3F)c3cc(Cl)c(N)cc3c2=O)cc1 | > 192 µM | 72.3 µM | > 192 µM | 0.154 µM | > 50% | – | – | – | – | – | – | – |
| CN1CCN(c2cc3c(cc2N)c(=O)c(C(=O)OCc2ccc(Cl)cc2)cn3Cc2ccc(Cl)cc2)CC1 | 2.8 µM | 2.7 µM | – | 0.04 µM | > 50% | 1.2 | – | – | – | – | 1.2 µM | 14 µM |
| COc1cc2c(=O)c(C(=O)OCc3ccc(C)cc3)cn(Cc3ccc(C(F)(F)F)cc3F)c2cc1OC | 42.3 µM | 2.02 µM | 4.7 µM | 0.211 µM | – | 21 | – | – | – | – | – | – |
| CCOC(=O)c1cn(Cc2ccc(Cl)cc2)c2cc(N3CCN(c4ccccn4)CC3)c(N)cc2c1=O | > 193 µM | 31.3 µM | – | 3.06 µM | – | > 6.2 | – | – | – | – | – | – |

From ChEMBL document CHEMBL3124751, “The versatile nature of the 6-aminoquinolone scaffold: identification of submicromolar hepatitis C virus NS5B inhibitors” (J Med Chem, 2014)
